Experimental data published in ChEMBL document CHEMBL4038302, “Fibroblast Activation Protein α Activated Tripeptide Bufadienolide Antitumor Prodrug with Reduced Cardiotoxicity” (J Med Chem, 2017).
Active and inactive are the calls of the source. The calls are words filed in the database; no cut-off is given here.

Key:
[1] = molecular target: T1, Prolyl endopeptidase FAP (Homo sapiens, UniProt Q12884); experiment: (§1) Prodrug activation assessed as recombinant human FAP-alpha mediated (S)-((3S,5R,8R,9S,10S,11S,13R,14S,17R)-11,14-dihydroxy-10,13-dimethyl-12-oxo-17-(2-oxo-2H-pyran-5-yl)hexadecahydro-1H-cyclopenta[a]phenanthren-3-yl) 2-amino-4-methylpentanoate formation by measuring concentration of test compound gives half-maximal activity after 90 mins by UPLC-MS/MS analysis; conditions: 1.5 h
T1 sequence (Q12884 whole entry): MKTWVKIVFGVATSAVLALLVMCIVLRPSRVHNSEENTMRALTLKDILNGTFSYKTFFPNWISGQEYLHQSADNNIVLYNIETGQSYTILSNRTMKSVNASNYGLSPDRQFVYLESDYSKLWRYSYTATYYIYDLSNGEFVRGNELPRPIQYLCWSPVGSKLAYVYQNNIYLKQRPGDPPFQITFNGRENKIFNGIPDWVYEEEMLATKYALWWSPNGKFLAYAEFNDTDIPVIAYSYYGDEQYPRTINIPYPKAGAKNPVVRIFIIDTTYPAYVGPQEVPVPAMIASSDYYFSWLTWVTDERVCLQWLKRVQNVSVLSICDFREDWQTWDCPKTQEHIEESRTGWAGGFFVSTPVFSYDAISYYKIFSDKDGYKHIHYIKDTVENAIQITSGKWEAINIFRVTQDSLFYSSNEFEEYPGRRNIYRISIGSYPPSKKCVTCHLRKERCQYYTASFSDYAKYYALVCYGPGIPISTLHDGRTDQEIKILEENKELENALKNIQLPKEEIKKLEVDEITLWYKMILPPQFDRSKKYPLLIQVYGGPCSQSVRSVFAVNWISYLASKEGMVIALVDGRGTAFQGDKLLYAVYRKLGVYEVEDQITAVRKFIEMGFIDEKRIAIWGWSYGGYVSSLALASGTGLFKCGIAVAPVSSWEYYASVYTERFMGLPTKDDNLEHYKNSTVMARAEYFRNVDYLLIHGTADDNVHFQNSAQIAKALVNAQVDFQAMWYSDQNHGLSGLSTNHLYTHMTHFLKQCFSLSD
How it was run: (§2)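 Prodrug at 0.625–40 μmol/L incubated with rhFAPα at 0.45 μg/mL and internal standard in 0.2 mL PBS, pH 7.4, at 37 °C for 90 min. Quenched with MeCN and spun at 18 000g for 15 min; product measured by UPLC-MS/MS. S50 and Vmax fitted with an allosteric sigmoidal model; CLint = Vmax/S50. Three independent experiments.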

[2] = molecular target: T1, Prolyl endopeptidase FAP; experiment: (§3) Prodrug activation assessed as Vmax for recombinant human FAP-alpha mediated (S)-((3S,5R,8R,9S,10S,11S,13R,14S,17R)-11,14-dihydroxy-10,13-dimethyl-12-oxo-17-(2-oxo-2H-pyran-5-yl)hexadecahydro-1H-cyclopenta[a]phenanthren-3-yl) 2-amino-4-methylpentanoate formation after 90 mins by UPLC-MS/MS analysis; conditions: 1.5 h; how it was run: as §2
[3] = molecular target: T1, Prolyl endopeptidase FAP; experiment: as §3, with “as” for “as Vmax for”, “formation by measuring intrinsic clearance” for “formation”; conditions: 1.5 h; how it was run: as §2
[4] = molecular target: T1, Prolyl endopeptidase FAP; experiment: Prodrug activation assessed as recombinant human FAP-alpha mediated (3S,5R,8R,9S,10S,11S,13R,14S,17R)-11,14-dihydroxy-10,13-dimethyl-12-oxo-17-(2-oxo-2H-pyran-5-yl)hexadecahydro-1H-cyclopenta[a]phenanthren-3-yl 4-aminobenzoate formation at 40 umol/L after 6 hrs by UPLC-MS/MS analysis; conditions: 40 µM
How it was run: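 Prodrug at 40 μmol/L incubated with rhFAPα at 0.45 μg/mL in 0.2 mL buffer at 37 °C for 6 h, with bufalin at 2 μmol/L as internal standard. Stopped with acetonitrile and spun at 18 000g for 15 min. Released active form measured by UPLC-MS/MS via peak-area ratio against a standard curve of 0.625–40 μmol/L.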

[5] = system: MDA-MB-435; experiment: Antiproliferative activity against wild type human MDA-MB-435 cells expressing FAP-alpha incubated for 48 hrs by MTT assay; type: functional, cell-based; conditions: MDA-MB-435, 48 h
How it was run: (§4)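 Cells grown in DMEM with 10% FBS and 1% penicillin-streptomycin at 37 °C, 5% CO2; 10% heat-inactivated FBS used during cytotoxicity testing to exclude serum FAP activity. Viability read by MTT; IC50 as mean ± SEM of at least three independent experiments. Transfected lines were made from MDA-MB-231 with human FAPα plasmid or empty pCMV6-Entry vector and checked by Western blot at 48 h.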

[6] = Cytotoxicity in BMSC (unknown origin) assessed as cell viability at 1000 nmol/L after 72 hrs by MTT assay; type: cell-based; conditions: unidentified, 1 µM
[7] = system: Mus musculus; experiment: Cardiotoxicity in BALB/C nude mouse xenografted with human MDA-MB-231 cells assessed as increase in interventricular septal systole dimension at 4 umol/kg, iv administered starting on day 5 measured after day 22 by echocardiography; type: toxicity, organism-based; conditions: in vivo
How it was run: (§5)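 MDA-MB-231 xenograft mice dosed iv daily in 5% HS15 from day 5, 22 days of treatment. Transthoracic echocardiography with a 21 MHz transducer under 1.5% isoflurane, supine position. M-mode images from parasternal short-axis view at papillary muscle level, used to derive LVIDd, LVIDs, IVSd and IVSs. n = 6, mean ± SEM, one-way ANOVA with Tukey's test.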

[8] = system: MDA-MB-231; experiment: Antiproliferative activity against human MDA-MB-231 cells assessed as decrease in cell viability at 62.5 to 500 nmol/L after 72 hrs by MTT assay; type: functional, cell-based
[9] = system: Mus musculus; experiment: Cardiotoxicity in BALB/C nude mouse xenografted with human MDA-MB-231 cells assessed as increase in interventricular septal diastole dimension at 4 umol/kg, iv administered starting on day 5 measured after day 22 by echocardiography; type: toxicity, organism-based; conditions: in vivo; how it was run: as §5
[10] = system: Mus musculus; experiment: Cardiotoxicity in BALB/C nude mouse xenografted with human MDA-MB-231 cells assessed as decrease in left ventricular internal systole dimension at 4 umol/kg, iv administered starting on day 5 measured after day 22 by echocardiography; type: toxicity, organism-based; conditions: in vivo; how it was run: as §5
[11] = system: MCF7; experiment: Antiproliferative activity against FAP-alpha deficient human MCF7 cells incubated for 48 hrs by MTT assay; type: functional, cell-based; conditions: MCF7, 48 h; how it was run: as §4
[12] = system: MDA-MB-231; experiment: Antitumor activity against human MDA-MB-231 cells xenografted in BALB/C nude mouse assessed as tumor regression at 4 umol/kg, iv administered starting on day 5 measured after day 22 by Ki67 staining-based assay; type: functional, organism-based
[13] = Acute toxicity in iv dosed Kunming mouse measured less than 4 hrs post dose; type: organism-based; conditions: in vivo
How it was run: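 Kunming mice (22.0−28.0 g), half male and half female, 10 groups of n = 10. Single iv dose on day 1 across five levels per compound (prodrug 29.98–50.00 μmol/kg; arenobufagin 4.50–8.00 μmol/kg). Watched continuously for 8 h for abnormal behaviour and deaths, then intermittently for 2 weeks, and sacrificed day 14. LD50 by Bliss method.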

[14] = system: Mus musculus; experiment: Cardiotoxicity in BALB/C nude mouse xenografted with human MDA-MB-231 cells assessed as cytoplasmic vacuolization at 4 umol/kg, iv administered starting on day 5 measured after day 22 by hematoxylin-eosin staining-based assay; type: toxicity, organism-based; conditions: in vivo
How it was run: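 Xenograft mice (MDA-MB-231, female BALB/C nude) dosed iv daily in 5% HS15 from day 5. Heart fixed 24 h, paraffin-embedded, cut into 5 μm sections and stained with H&E. Vacuolization scored by a pathologist blind to treatment.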

[15] = system: Mus musculus; experiment: Cardiotoxicity in BALB/C nude mouse xenografted with human MDA-MB-231 cells assessed as decrease in left ventricular internal diastole dimension at 4 umol/kg, iv administered starting on day 5 measured after day 22 by echocardiography; type: toxicity, organism-based; conditions: in vivo; how it was run: as §5
[16] = system: Mus musculus; experiment: Cardiotoxicity in BALB/C nude mouse xenografted with human MDA-MB-231 cells assessed as increase in LDH level at 4 umol/kg, iv administered starting on day 5 measured after day 22; type: toxicity, organism-based; conditions: in vivo
How it was run: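 Xenograft-bearing mice dosed iv daily in 5% HS15. Blood taken by cardiac puncture before sacrifice and spun at 3000 rpm for 20 min at 4 °C to give serum. D-LDH activity measured by colorimetric kit. n = 6, one-way ANOVA with Tukey's test against HS15 control.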

[17] = system: MDA-MB-231; experiment: Antiproliferative activity against FAP-alpha deficient human MDA-MB-231 cells incubated for 48 hrs by MTT assay; type: functional, cell-based; conditions: MDA-MB-231, 48 h; how it was run: as §4
[18] = system: Mus musculus; experiment: Acute toxicity in Kunming mouse assessed as mortality at 4 umol/kg, iv after 8 hrs post dose; type: organism-based; conditions: in vivo
[19] = system: MDA-MB-231; experiment: Antitumor activity against human MDA-MB-231 cells xenografted in BALB/C nude mouse at 4 umol/kg, iv administered starting on day 5 measured after day 22 by Ki67 staining-based assay relative to control; type: functional
How it was run: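 Female BALB/C nude mice, MDA-MB-231 cells (1 × 10^7) injected subcutaneously in Matrigel–PBS 1:1. Daily iv dosing in 5% HS15 vehicle from day 5. Tumours fixed and paraffin-embedded, 5 μm sections, anti-Ki67 IHC, read blind by a pathologist. Proliferative index by image analysis, n = 6. Compared with 5% HS15 control by one-way ANOVA and Tukey's test.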

[20] = system: [H][C@]12CC[C@@]3([H])[C@@]4(O)CC[C@H](c5ccc(=O)oc5)[C@@]4(C)C(=O)[C@@H](O)[C@]3([H])[C@@]1(C)CC[C@H](OC(=O)[C@H](C)NC(=O)[C@@H]1CCCN1C(=O)CNC(=O)OCc1ccccc1)C2; experiment: as §1, with “2-aminopropanoate” for “2-amino-4-methylpentanoate”; how it was run: as §2
[21] = system: [H][C@]12CC[C@@]3([H])[C@@]4(O)CC[C@H](c5ccc(=O)oc5)[C@@]4(C)C(=O)[C@@H](O)[C@]3([H])[C@@]1(C)CC[C@H](OC(=O)[C@H](Cc1c[nH]c3ccccc13)NC(=O)[C@@H]1CCCN1C(=O)CNC(=O)OCc1ccccc1)C2; experiment: as §1, with “2-amino-3-(1H-indol-3-yl)propanoate” for “2-amino-4-methylpentanoate”; how it was run: as §2
[22] = system: [H][C@]12CC[C@@]3([H])[C@@]4(O)CC[C@H](c5ccc(=O)oc5)[C@@]4(C)C(=O)[C@@H](O)[C@]3([H])[C@@]1(C)CC[C@H](OC(=O)[C@@H](NC(=O)[C@@H]1CCCN1C(=O)CNC(=O)OCc1ccccc1)C(C)C)C2; experiment: as §1, with “2-amino-3-methylbutanoate” for “2-amino-4-methylpentanoate”; how it was run: as §2
[23] = system: [H][C@]12CC[C@@]3([H])[C@@]4(O)CC[C@H](c5ccc(=O)oc5)[C@@]4(C)C(=O)[C@@H](O)[C@]3([H])[C@@]1(C)CC[C@H](OC(=O)Cc1ccc(NC(=O)[C@@H]3CCCN3C(=O)CNC(=O)OCc3ccccc3)cc1)C2; experiment: Prodrug activation assessed as recombinant human FAP-alpha mediated 5-((3S,5R,8R,9S,10S,11S,13R,14S,17R)-3-(2-(4-aminophenyl)acetyl)-11,14-dihydroxy-10,13-dimethyl-12-oxohexadecahydro-1H-cyclopenta[a]phenanthren-17-yl)-2H-pyran-2-one formation by measuring concentration of test compound gives half-maximal activity after 90 mins by UPLC-MS/MS analysis; how it was run: as §2

`CC(C)C[C@H](NC(=O)[C@@H]1CCCN1C(=O)CNC(=O)OCc1ccccc1)C(=O)O[C@H]1CC[C@@]2(C)[C@H](CC[C@@H]3[C@@H]2[C@H](O)C(=O)[C@]2(C)[C@@H](c4ccc(=O)oc4)CC[C@]32O)C1` gave an S50 [1] of 11.92 µmol/L, a Vmax [2] of 0.042 µmol/min/mg and a CL [3] of 3520 µL/min/mg.
For `C[C@]12CC[C@H](OC(=O)c3ccc(NC(=O)[C@@H]4CCCN4C(=O)CNC(=O)OCc4ccccc4)cc3)C[C@H]1CC[C@@H]1[C@@H]2[C@H](O)C(=O)[C@]2(C)[C@@H](c3ccc(=O)oc3)CC[C@]12O`, the Drug metabolism [4] was “Metabolite_Notdetected”.
For `C[C@]12CC[C@H](O)C[C@H]1CC[C@@H]1[C@@H]2[C@H](O)C(=O)[C@]2(C)[C@@H](c3ccc(=O)oc3)CC[C@]12O`, the IC50 [5] was 22.4 nM, the Activity [6] was “Non-Toxic” and the Activity [7] was “Toxic”. For the same compound, the Activity [8] was “Active”, the Activity [9] was “Toxic” and the Activity [10] was “Toxic”. The IC50 [11] was 8.88 nM, the Activity [12] was “Active” and the LD50 at 4 h [13] was 6.82 µmol/kg. The Activity [14] was “Toxic”, the Activity [15] was “Toxic” and the Activity [16] was “Toxic”. The IC50 [17] was 15.7 nM, the Activity [18] was “Non-Toxic” and the Activity [19] was 45 - 50%.
Prolyl endopeptidase FAP (Homo sapiens) showed a K0.5 [20] of 21.3 µM, a Vmax [20] of 0.494 µmol/min/mg and a K0.5 [21] of 10.4 µM. It also gave a Vmax [21] of 0.682 µmol/min/mg, a K0.5 [22] of 34.5 µM and a Vmax [22] of 0.044 µmol/min/mg. The K0.5 [23] was 3.68 µM and the Vmax [23] was 0.026 µmol/min/mg.
